Test results taken from ChEMBL document CHEMBL3259545, “Novel pyrrolobenzoxaboroles: design, synthesis, and biological evaluation against Trypanosoma brucei” (Eur J Med Chem, 2014).
≈ marks a conversion by molar mass, not a printed value. Calls of active or inactive are those of the source. The calls are words filed in the database; no cut-off is given here.

Legend:
L929 = test: Cytotoxicity against mouse L929 cells assessed as cell viability after 72 hrs by alamar blue assay; type: cell-based; settings: L929, 72 h
How it was run: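 L929 mouse fibroblasts grown in DMEM with 10% FBS and 1% penicillin/streptomycin, kept sub-confluent. Seeded from a 1 × 10⁴/mL suspension, attached overnight, then medium renewed and DMSO-diluted compounds added. Incubated 72 h at 37 °C, 5% CO₂. Resazurin added for another 3–4 h, fluorescence read at ex 544/em 590 nm.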

[1] = test system: Trypanosoma brucei brucei; test: Antitrypanosomal activity against Trypanosoma brucei brucei 427 after 72 hrs by alamar blue assay; type: functional, organism-based; settings: Trypanosoma brucei, 427, 72 h
How it was run: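 Bloodstream T. b. brucei 427 kept in log phase in HMI-9 with 10% FBS, 10% Serum Plus and penicillin/streptomycin, subcultured every 2–3 days. Final density 1.0 × 10⁵/mL with 0.4% DMSO, exposed to serially diluted compounds for 72 h at 37 °C, 5% CO₂. Resazurin added for another 2–4 h, fluorescence read at ex 544/em 590 nm. IC50 from sigmoidal fits of triplicate points.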

[2] = test system: Trypanosoma brucei brucei; test: Trypanocidal activity against bloodstream stage of Trypanosoma brucei brucei infected in acute BALB/c mouse assessed as animal survival rate at 50 mg/kg, ip bid administered for 5 days initiated 24 hrs post infection; type: functional; settings: route intraperitoneal
How it was run: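 Female BALB/c mice infected i.p. with 600 T. b. brucei 221 bloodstream parasites; from 24 h post-infection, dosed 50 mg/kg i.p. twice daily for 5 days in 5% ethanol/45% sterile deionized water/50% PEG400. Parasitaemia was checked on trypan-blue-stained tail-vein blood smears every other day for 10 days, then weekly; survival was followed to day 30.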

[3] = test system: Trypanosoma brucei brucei; test: Trypanocidal activity against bloodstream stage of Trypanosoma brucei brucei infected in acute BALB/c mouse assessed as clearance of blood parasite on day 30 at 50 mg/kg, ip bid administered for 5 days initiated 24 hrs post infection; type: functional; settings: route intraperitoneal
How it was run: (§1)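 Female BALB/c mice infected i.p. with 600 T. b. brucei 221 parasites. Starting 24 h after infection, compounds were given i.p. at 50 mg/kg twice daily for 5 days, in 5% ethanol/45% water/50% PEG400. Untreated mice served as controls. Parasitemia was checked by trypan-blue-stained tail-vein blood smears every other day for ten days, then weekly, with survival followed to day 30.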

[4] = test system: Trypanosoma brucei brucei; test: Trypanocidal activity against bloodstream stage of Trypanosoma brucei brucei infected in acute BALB/c mouse assessed as extension of animal survival at 50 mg/kg, ip bid administered for 5 days initiated 24 hrs post infection; type: functional, organism-based; parameters: dose 50 mg/kg; how it was run: as §1

| Compound | IC50 (L929) [µg/mL] | IC50 [1] [µg/mL] | survival at 50 mg/kg [2] [%] | Activity [3] [%] | Activity [4] |
| --- | --- | --- | --- | --- | --- |
| O=C(c1ccccc1)c1ccn(-c2ccc3c(c2)B(O)OC3)c1 | > 10 | 0.09 (≈ 0.297 µM) | 100 | 100 |  |
| CCCNC(=O)c1cccn1-c1ccc2c(c1)B(O)OC2 | > 10 | 3.21 (≈ 11.3 µM) |  |  |  |
| NCc1ccc(C(=O)c2ccn(-c3ccc4c(c3)B(O)OC4)c2)cc1 | > 10 | 0.18 (≈ 0.542 µM) |  |  |  |
| COc1ccccc1C(=O)c1ccn(-c2ccc3c(c2)B(O)OC3)c1 | > 10 | 0.17 (≈ 0.51 µM) |  |  |  |
| Cc1ccc(C(=O)c2ccn(-c3ccc4c(c3)B(O)OC4)c2)s1 | > 10 | 0.07 (≈ 0.217 µM) | 100 | 100 |  |
| OB1OCc2ccc(-n3cc(Sc4ccc(O)cc4)c4ccccc43)cc21 | > 10 | > 5 |  |  |  |
| O=C(CCCN1C(=O)c2ccccc2C1=O)c1ccn(-c2ccc3c(c2)B(O)OC3)c1 | > 10 | 0.72 (≈ 1.74 µM) |  |  |  |
| O=C(c1ccc(O)cc1)c1ccn(-c2ccc3c(c2)B(O)OC3)c1 | > 10 | 0.06 (≈ 0.188 µM) |  |  | Active |
| COc1cc(C(=O)c2ccn(-c3ccc4c(c3)B(O)OC4)c2)cc(OC)c1OC | 1.15 (≈ 2.92 µM) | 0.16 (≈ 0.407 µM) |  |  |  |
| O=C(c1ccn(-c2ccc3c(c2)B(O)OC3)c1)c1cccs1 | > 10 | 0.08 (≈ 0.259 µM) |  |  |  |
| CCCCCC(=O)c1ccn(-c2ccc3c(c2)B(O)OC3)c1 | > 10 | 0.09 (≈ 0.303 µM) |  |  |  |
| COc1ccc([S+]([O-])c2cn(-c3ccc4c(c3)B(O)OC4)c3ccccc23)cc1 (stereo not drawn) | > 10 | 1.56 (≈ 3.87 µM) |  |  |  |
| OB1OCc2ccc(-n3cc(Sc4cccc(Cl)c4)c4ccccc43)cc21 | > 10 | > 5 |  |  |  |
| O=C(O)c1cccn1-c1ccc2c(c1)B(O)OC2 | > 10 | 0.13 (≈ 0.535 µM) |  |  |  |
| Cc1ccc(C(=O)c2ccn(-c3ccc4c(c3)B(O)OC4)c2)cc1 | > 10 | 0.08 (≈ 0.252 µM) |  |  |  |
| CCc1ccc(C(=O)c2ccn(-c3ccc4c(c3)B(O)OC4)c2)cc1 | > 10 | 0.07 (≈ 0.211 µM) |  |  | Active |

| Compound | IC50 (L929) [µg/mL] | IC50 [1] [µg/mL] | survival at 50 mg/kg [2] [%] | Activity [3] [%] | Activity [4] |
| --- | --- | --- | --- | --- | --- |
| CC(=O)OCc1ccc(C(=O)c2ccn(-c3ccc4c(c3)B(O)OC4)c2)cc1 | 10 (≈ 26.7 µM) | 0.03 (≈ 0.08 µM) |  |  |  |
| OB1OCc2ccc(-n3cc(Sc4ccc(Cl)cc4)c4ccccc43)cc21 | > 10 | > 5 |  |  |  |
| OB1OCc2ccc(-n3cccc3)cc21 | > 10 | 1.98 (≈ 9.95 µM) |  |  |  |
| O=C(c1ccccc1)c1ccn(-c2ccccc2)c1 | > 10 | > 5 |  |  |  |
| OB1OCc2ccc(-n3cc(Sc4ccc5ccccc5c4)c4ccccc43)cc21 | > 10 | > 5 |  |  |  |
| Cc1ccsc1C(=O)c1ccn(-c2ccc3c(c2)B(O)OC3)c1 | > 10 | 0.11 (≈ 0.34 µM) |  |  |  |
| COc1ccc(CNC(=O)c2cccn2-c2ccc3c(c2)B(O)OC3)cc1 | > 10 | 0.7 (≈ 1.93 µM) |  |  |  |
| O=C(c1ccccc1)c1ccn(-c2ccc3c(c2)C(O)OC3)c1 (stereo not drawn) | 8.18 (≈ 26.8 µM) | > 5 |  |  |  |
| O=C(Cc1ccccc1)c1ccn(-c2ccc3c(c2)B(O)OC3)c1 | > 10 | 0.29 (≈ 0.914 µM) |  |  |  |
| O=C(c1ccn(-c2ccc3c(c2)B(O)OC3)c1)C1CCCCC1 | > 10 | 0.13 (≈ 0.42 µM) |  |  |  |
| O=C(c1ccn(-c2ccc3c(c2)B(O)OC3)c1)c1cccc2ccccc12 | 5.59 (≈ 15.8 µM) | 0.4 (≈ 1.13 µM) |  |  |  |
| OB1OCc2ccc(-n3cccc3Sc3ccccc3Cl)cc21 | > 10 | 2.89 (≈ 8.46 µM) |  |  |  |
| O=C(c1ccn(-c2ccc3c(c2)B(O)OC3)c1)c1ccccc1Cl | > 10 | 0.28 (≈ 0.829 µM) |  |  |  |
| OB1OCc2ccc(-n3cc(Sc4ccc(F)cc4)c4ccccc43)cc21 | > 10 | > 5 |  |  |  |
| O=C(c1ccc(CO)cc1)c1ccn(-c2ccc3c(c2)B(O)OC3)c1 | 9.31 (≈ 27.9 µM) | 0.04 (≈ 0.12 µM) |  |  |  |
